# Measurements collected from several papers.
# Compare with care: the assays were run in different laboratories.
# Target: Serine/threonine-protein kinase D2 (PRKD2, Homo sapiens, UniProt Q9BZL6)
# Residues used in one study (Q9BZL6 1-878): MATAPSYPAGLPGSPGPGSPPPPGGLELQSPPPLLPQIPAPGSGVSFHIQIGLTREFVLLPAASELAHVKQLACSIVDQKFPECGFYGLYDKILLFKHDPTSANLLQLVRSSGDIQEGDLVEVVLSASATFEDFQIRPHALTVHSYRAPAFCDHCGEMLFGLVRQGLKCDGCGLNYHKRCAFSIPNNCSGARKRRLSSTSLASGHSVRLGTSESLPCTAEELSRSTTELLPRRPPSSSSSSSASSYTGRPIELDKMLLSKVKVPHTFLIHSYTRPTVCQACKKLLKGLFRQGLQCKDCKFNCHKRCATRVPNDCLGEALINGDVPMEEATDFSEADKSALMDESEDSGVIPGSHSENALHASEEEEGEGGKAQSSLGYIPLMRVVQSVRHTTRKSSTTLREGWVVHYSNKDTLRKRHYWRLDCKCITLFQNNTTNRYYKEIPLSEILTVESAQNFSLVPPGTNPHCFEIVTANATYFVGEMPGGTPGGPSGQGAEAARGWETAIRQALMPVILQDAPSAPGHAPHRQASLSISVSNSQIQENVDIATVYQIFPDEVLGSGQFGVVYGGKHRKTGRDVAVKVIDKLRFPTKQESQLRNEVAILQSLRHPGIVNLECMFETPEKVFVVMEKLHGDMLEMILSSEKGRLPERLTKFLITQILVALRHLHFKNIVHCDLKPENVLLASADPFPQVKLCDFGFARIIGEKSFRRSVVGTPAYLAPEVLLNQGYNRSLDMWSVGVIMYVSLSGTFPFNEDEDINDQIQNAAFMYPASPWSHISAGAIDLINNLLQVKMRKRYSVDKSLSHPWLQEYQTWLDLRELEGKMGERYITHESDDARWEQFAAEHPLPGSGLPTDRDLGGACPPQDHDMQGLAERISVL
Structure (SMILES),observed,mode,technique,concentration,quantity,value
Cc1ccc(NC(=O)c2ccc(C)c(C(F)(F)F)c2)cc1C#Cc1nn(C2CCC(O)CC2)c2ncnc(N)c12 (stereo not drawn),cell-free assay,,,10 µM,remaining signal,108%
Cc1ccc(C(=O)Nc2ccc(CN3CCN(C)CC3)c(C(F)(F)F)c2)cc1C#Cc1cnc2cccnn12,enzyme activity,inhibitor,,23.5 nM,remaining activity,95%
COc1cccc(CNC(=O)c2nc3scc(COCc4ccc(C(=O)O)cc4)c3c(=O)[nH]2)c1,cell-free assay,,competition with immobilised ligand,1 µM,remaining binding,100%
CN1CC(Oc2cnc(C#N)cc2-c2ccn3nc(NC(=O)C4CC4)cc3c2)C1,enzyme activity,inhibitor,,1 µM,inhibition,-22%
Cn1c2c(c3ccc(Cl)c(Cl)c31)C(C#N)C1(CCNCC1)NC2=O (racemic),thermal stability,,DSF,10 µM,ΔTm,0.9 °C
Cc1c(NC(=O)c2cc(C(N)=O)nc3cc(F)ccc23)c(C(F)(F)F)nn1Cc1ccc(C(C)(C)C)cc1,cell-free assay,,competition with immobilised ligand,1 µM,remaining binding,100%
O=C1NC(=O)c2cc(Nc3ccc(F)cc3)c(Nc3ccc(F)cc3)cc21,cell-free assay,,,0.5 µM,remaining signal,86.8%
Cn1c2c(c3ccc(Cl)c(Cl)c31)C(C#N)C1(CCN(C(=O)OC(C)(C)C)CC1)NC2=O (racemic),thermal stability,,DSF,10 µM,ΔTm,0 °C
Cc1ccc(C(=O)NCc2ccsc2)cc1C#Cc1cn(C(C)C)c2ncnc(N)c12,enzyme activity,inhibitor,,1 µM,activity vs control,71%
CCCCN(CCCC)C(=O)CN1C[C@H](c2cc(OC)c3c(c2)OCO3)[C@@H](C(=O)O)[C@@H]1CC(C)(C)CCC,cell-free assay,,competition with immobilised ligand,1 µM,remaining binding,100%
Cn1c2c(c3ccc(Cl)c(Cl)c31)C(C#N)C1(CCCC1)NC2=O (stereo not drawn),thermal stability,,DSF,10 µM,ΔTm,-0.1 °C
C[C@@]1(Cc2ccc(C#N)cc2)C(=O)N(c2cc(Cl)cc(Cl)c2)c2ncc(C(=O)NC3(c4nc(C5CCC5)no4)CC3)n21,cell-free assay,,competition with immobilised ligand,1 µM,remaining binding,100%
O=S1(=O)N=C(NCc2ccc(OC(F)(F)F)cc2)Nc2cc(Cl)ccc21,binding,,competition with immobilised ligand,10 µM,inhibition,> 90%
Cn1nc(C(=O)NCc2ccc(C(=O)O)cc2)cc1-c1ccc2[nH]ccc2c1,cell-free assay,,competition with immobilised ligand,0.1 µM,remaining binding,100%
Cc1ccc(Nc2nccc(N(C)c3ccc4c(C)n(C)nc4c3)n2)cc1S(N)(=O)=O,enzyme activity,inhibitor,,10 µM,inhibition,15%
COc1cc2ncnc(Nc3ccc(Oc4ccccc4)cc3C)c2cc1OC,enzyme activity,inhibitor,,1 µM,inhibition,9%
CC/C(=N\NC(=O)NCc1cccc(O)c1)c1ccc(O)c(C)c1O,enzyme activity,inhibitor,,0.1 µM,inhibition,-11.5%
CO[C@H]1CC[C@H](CNc2ccc(S(=O)(=O)NC(=O)c3ccc(N4CCN(CC5=C(c6ccc(Cl)cc6)CC(C)(C)CC5)CC4)cc3Oc3cnc4[nH]ccc4c3)cc2[N+](=O)[O-])CC1,cell-free assay,,competition with immobilised ligand,1 µM,remaining binding,100%
COc1cc(Cl)c(C(=O)N[C@@H](CN[C@H]2CC[C@@H](N)CC2)Cc2ccc(C#N)cc2)cc1-c1ccc(CN[C@H](C)c2ccc(C)cc2)o1,enzyme activity,inhibitor,,1 µM,remaining activity,109%
Cn1cncc1C1=CN(c2ncnc3[nH]cnc23)CCS1,enzyme activity,inhibitor,radiometric,50 nM,inhibition,38.2%
CC(C)(C)c1nc2c(s1)c1nc(N)ncc1c1ccc(NS(=O)(=O)c3c(F)cccc3F)c(F)c12,enzyme activity,inhibitor,radiometric,1 µM,remaining activity,79%
COc1ccc(COc2ccc(Cc3cnc(N)nc3N)cc2OC)cc1,cell-free assay,,,0.5 µM,remaining signal,99.4%
CNC(=O)c1cc(Oc2ccc(NC(=O)Nc3ccc(Cl)c(C(F)(F)F)c3)cc2)ccn1,enzyme activity,inhibitor,,10 µM,inhibition,15%
CCN1CCC2(CC1)NC(=O)c1c(c3ccc(Cl)c(Cl)c3n1C)C2C#N (racemic),thermal stability,,DSF,10 µM,ΔTm,0.6 °C
Cc1sc(C(=O)NC2COC2)cc1-n1cc(NC(=O)Nc2c(F)cccc2Cl)cn1,enzyme activity,inhibitor,,10 µM,remaining activity,95.7%
CSc1cccnc1N1CCN(Cc2nc3ccccc3[nH]2)CC1,cell-free assay,,competition with immobilised ligand,1 µM,remaining binding,100%
Cn1c2c(Cl)c(Cl)ccc2c2cc[nH]c(=O)c21,thermal stability,,DSF,10 µM,ΔTm,0.4 °C
CCN(CC)CCNC(=O)c1c(C)[nH]c(/C=C2\C(=O)Nc3ccc(F)cc32)c1C,enzyme activity,inhibitor,,10 µM,inhibition,88%
O=C1Nc2ccc(Cl)cc2C1=Cc1cc(Cl)c(O)c(Cl)c1,cell-free assay,,,0.5 µM,remaining signal,95.5%
CCS(=O)(=O)c1cc2cc(C[C@@](O)(CC(C)(C)c3ccc(F)cc3C(N)=O)C(F)(F)F)[nH]c2cn1,cell-free assay,,competition with immobilised ligand,1 µM,remaining binding,89%
Cn1cnc(Br)c1C1=CN(c2ncnc3[nH]cnc23)CCS1,enzyme activity,inhibitor,radiometric,2 µM,inhibition,95.6%
Cn1c2c(c3ccc(Cl)c(Cl)c31)C(C#N)C1(CCCCC1)NC2=O (racemic),thermal stability,,DSF,10 µM,ΔTm,0.1 °C
CCCCNc1ncc2c(-c3ccc(F)cc3)nn(C[C@H]3CC[C@H](N)CC3)c2n1,target engagement in cells,inhibitor,chemoproteomics,20 mM,inhibition,28.3%
